Source: ChEMBL document CHEMBL1156919, “Synthesis and induction of apoptosis signaling pathway of ent-kaurane derivatives” (Bioorg Med Chem, 2010)
pIC50: −log10 of the molar value. Active and inactive are the calls of the source. The calls are words filed in the database; no cut-off is given here.

Experiments:
RAW264.7 [1] = assay: Cytotoxicity against mouse RAW264.7 cells assessed as reduction in cell viability after 24 hrs by MTT assay; type: functional, cell-based; settings: RAW264.7, 24 h
In short: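 RAW 264.7 mouse macrophage line kept in RPMI 1640 with 10% FBS, L-glutamine and antibiotics. Treated with 1–100 μM for 24 h, then MTT at 37 °C for 4 h. Formazan taken up in DMSO and read at 540 nm. Triplicate, at least three independent experiments. IC50 is the concentration giving 50% loss of viability relative to untreated cells.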

RAW264.7 [2] = assay: Decrease in Bcl-xl protein expression in mouse RAW264.7 cells at 5 uM by Western blot; type: functional, cell-based
In short: (§1)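 RAW 264.7 cells incubated with 5 μM and sampled at several time points. Cytosolic extracts run on SDS–PAGE (10–15% gels) and blotted to PVDF. Probed for p53, Bax, Bcl-2, Bcl-xl, XIAP, IAP-1 and IAP-2, then HRP secondary and chemiluminescence. β-actin served as loading control. Protein measured by Bio-Rad assay.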

RAW264.7 [3] = assay: Induction of apoptosis in mouse RAW264.7 cells assessed as caspase 9 activation at 5 uM after 24 hrs by fluorimetry; type: functional, cell-based
In short: (§2)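 RAW cells treated with 5 μM for 24 h, with or without 40 μM z-VAD. Caspase activity read fluorimetrically in cytosolic extracts. Substrates: Ac-DEVD-AMC for caspase-3, Ac-IETD-AFC for caspase-8, Ac-LEHD-AFC for caspase-9. Means ± SD of three independent experiments run in triplicate.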

RAW264.7 [4] = assay: Induction of apoptosis in mouse RAW264.7 cells at 1 to 25 uM after 24 hrs by flow cytometry; type: functional, cell-based
In short: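 RAW 264.7 cells exposed to 1–25 μM for 24 h. Stained with 0.005% (w/v) propidium iodide and analysed at once by flow cytometry. Apoptotic and necrotic fractions taken from a forward scatter versus PI fluorescence dot plot. Means ± SD of three independent experiments in triplicate.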

RAW264.7 [5] = assay: Increase in p53 protein expression in mouse RAW264.7 cells at 5 uM by Western blot; type: functional, cell-based; in short: as §1
RAW264.7 [6] = assay: Decrease in IAP protein expression in mouse RAW264.7 cells at 5 uM by Western blot; type: functional, cell-based; in short: as §1
HeLa = assay: Cytotoxicity against human HeLa cells assessed as reduction in cell viability after 24 hrs by MTT assay; type: functional, cell-based
In short: (§3)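 Cancer cells kept in DMEM with 10% FBS, L-glutamine and antibiotics. Exposed to 1–100 μM for 24 h, then MTT at 37 °C for 4 h. Formazan dissolved in DMSO and read at 540 nm. Triplicate wells, at least three independent experiments. Viability reduction expressed against untreated cultures. IC50 is the concentration giving 50% loss of viability.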

RAW264.7 [7] = assay: Induction of apoptosis in mouse RAW264.7 cells assessed as caspase 3 activation at 5 uM after 24 hrs by fluorimetry; type: functional, cell-based; in short: as §2
[8] = Toxicity in thioglycolate-induced mouse peritoneal macrophages assessed as reduction in cell viability after 24 hrs by MTT assay; type: cell-based; settings: peritoneal macrophage cell
In short: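 Primary peritoneal macrophages from thioglycolate-injected mice exposed to a range of concentrations for 24 h. Viability read by MTT at 37 °C for 4 h, formazan dissolved in DMSO, absorbance at 540 nm. Three independent experiments in duplicate, means ± SD.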

HT-29 = assay: Cytotoxicity against human HT-29 cells assessed as reduction in cell viability after 24 hrs by MTT assay; type: functional, cell-based; settings: HT-29, 24 h; in short: as §3
HepG2 = assay: Cytotoxicity against human HepG2 cells assessed as reduction in cell viability after 24 hrs by MTT assay; type: functional, cell-based; settings: HepG2, 24 h; in short: as §3
RAW264.7 [9] = assay: Induction of apoptosis in mouse RAW264.7 cells at 5 uM in presence of 40 uM caspase inhibitor z-VAD after 24 hrs by flow cytometry; type: functional, cell-based
In short: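 RAW 264.7 cells given 5 μM for 24 h, with or without 40 μM z-VAD. Stained with 0.005% (w/v) PI and analysed by flow cytometry. Apoptotic percentage taken from a forward scatter versus PI fluorescence dot plot. Three independent experiments in triplicate, means ± SD.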

[10] = Toxicity in thioglycolate-induced mouse peritoneal macrophages assessed as induction of apoptosis after 24 hrs by flow cytometry; type: cell-based; settings: peritoneal macrophage cell
In short: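 Peritoneal macrophages collected from thioglycolate-injected mice and treated across a concentration range for 24 h. Stained with PI and analysed by flow cytometry for apoptotic percentage. Means ± SD of three independent experiments done in duplicate.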

RAW264.7 [11] = assay: Induction of apoptosis in mouse RAW264.7 cells assessed as caspase 3 activation at 5 uM in presence of 40 uM caspase inhibitor z-VAD after 24 hrs by fluorimetric assay; type: functional, cell-based; in short: as §2
RAW264.7 [12] = assay: Induction of apoptosis in mouse RAW264.7 cells assessed as caspase 9 activation at 5 uM in presence of 40 uM caspase inhibitor z-VAD after 24 hrs by fluorimetric assay; type: functional, cell-based; in short: as §2
RAW264.7 [13] = assay: Induction of apoptosis in mouse RAW264.7 cells assessed as caspase 8 activation at 5 uM in presence of 40 uM caspase inhibitor z-VAD after 24 hrs by fluorimetric assay; type: functional, cell-based; in short: as §2
RAW264.7 [14] = assay: Decrease in Bcl-2 protein expression in mouse RAW264.7 cells at 5 uM by Western blot; type: functional, cell-based; in short: as §1
RAW264.7 [15] = assay: Increase in Bax protein expression in mouse RAW264.7 cells at 5 uM by Western blot; type: functional, cell-based; in short: as §1
RAW264.7 [16] = assay: Induction of apoptosis in mouse RAW264.7 cells assessed as caspase 8 activation at 5 uM after 24 hrs by fluorimetry; type: functional, cell-based; in short: as §2

Compound `C=C1[C@@H]2CC[C@H]3[C@]4(C)CCC[C@@](C)(C(=O)OC)[C@H]4CC[C@]3(C2)[C@H]1OC(C)=O` has a pIC50 (RAW264.7 [1]) of 4.60.

For `COC(=O)[C@]1(C)CCC[C@@]2(C)[C@@H]3CC[C@@H]4C[C@@]3(CC[C@@H]21)C(=O)[C@H]4CCc1ccccc1`, the pIC50 (RAW264.7 [1]) was < 4.00.

Compound `C=C1C[C@@]23CC[C@@H]4[C@](C)(CO)CCC[C@@]4(C)C2=CC[C@@H]1C3` has a pIC50 (RAW264.7 [1]) of 4.46.

Compound `C=C1C[C@@]23CC[C@H]4[C@@](C)(CCC[C@@]4(C)C(=O)OCc4ccccc4)[C@@H]2CC[C@@H]1C3` [KAURENOIC ACID BENZYL ESTER] has a pIC50 (RAW264.7 [1]) of 4.60.

In the case of `C=C1C[C@@]23CC[C@H]4[C@@](C)(CCC[C@@]4(C)C(=O)O)[C@@H]2CC[C@@H]1C3` [KAURENOIC ACID], the pIC50 (RAW264.7 [1]) was < 4.00.

With `COC(=O)[C@]1(C)CCC[C@@]2(C)C3=CC[C@@H]4C[C@]3(C=C4C=O)CC[C@H]12` the Activity (RAW264.7 [2]) was “Active”, the Activity (RAW264.7 [3]) was “Active” and the Activity (RAW264.7 [4]) was “Active”. The Activity (RAW264.7 [5]) was “Active”, the pIC50 (RAW264.7 [1]) was 5.30 and the Activity (RAW264.7 [6]) was “Active”. For the same compound, the pIC50 (HeLa) was 5.00, the Activity (RAW264.7 [7]) was “Active” and the Activity [8] was “Toxic”. The pIC50 (HT-29) was 4.40, the pIC50 (HepG2) was 4.60 and the Activity (RAW264.7 [9]) was “inactive”. The Activity [10] was “Toxic”, the Activity (RAW264.7 [11]) was “inactive” and the Activity (RAW264.7 [12]) was “inactive”. The Activity (RAW264.7 [13]) was “inactive”, the Activity (RAW264.7 [14]) was “Active” and the Activity (RAW264.7 [15]) was “Active”.

With `C=C1[C@@H]2CC=C3[C@@](CC[C@@H]4[C@](C)(C(=O)OC)CCC[C@@]34C)(C2)[C@H]1O` the pIC50 (RAW264.7 [1]) was < 4.00.

With `COC(=O)[C@]1(C)CCC[C@@]2(C)[C@@H]3CC[C@@H]4C[C@@]3(CC[C@@H]21)C[C@@]4(C)Cl` the pIC50 (RAW264.7 [1]) was < 4.00.

For `C=C1C[C@@]23CC[C@@H]4[C@](C)(C(=O)OC)CCC[C@@]4(C)C2=CC[C@@H]1C3` [GRANDIFLORENIC ACID METHYL ESTER], the pIC50 (RAW264.7 [1]) was 4.46.

In the case of `C=C1C[C@@]23CC[C@@H]4[C@](C)(C(=O)O)CCC[C@@]4(C)C2=CC[C@@H]1C3` [GRANDIFLORENIC ACID], the pIC50 (RAW264.7 [1]) was 4.82.

With `COC(=O)[C@]1(C)CCC[C@@]2(C)C3=CC[C@@H]4C[C@@]3(CC[C@H]12)C[C@]4(O)CO` the pIC50 (RAW264.7 [1]) was 4.60.

For `COC(=O)[C@]1(C)CCC[C@@]2(C)[C@@H]3CC[C@@H]4C[C@]3(C=C4C=O)CC[C@@H]21`, the pIC50 (RAW264.7 [1]) was 4.60.

Compound `COC(=O)[C@]1(C)CCC[C@@]2(C)[C@@H]3CC[C@@H]4C[C@@]3(CC[C@@H]21)C(=O)C41CCN=N1` (stereo partly specified) has a pIC50 (RAW264.7 [1]) of 4.00.

In the case of `C=C1[C@@H]2CC[C@H]3[C@]4(C)CCC[C@@](C)(C(=O)OC)[C@H]4CC[C@]3(C2)[C@H]1O`, the pIC50 (RAW264.7 [1]) was < 4.00.

In the case of `C=C1C[C@@]23CC[C@H]4[C@@](C)(CCC[C@@]4(C)C(=O)OC)[C@@H]2CC[C@@H]1C3` [KAURENOIC ACID METHYL ESTER], the pIC50 (RAW264.7 [1]) was 4.12.

With `C=C1[C@H]2CC3=C([C@H](C2)[C@@H]1O)[C@]1(C)CCC[C@@](C)(C(=O)OC)[C@H]1CC3` the Activity (RAW264.7 [2]) was “Active”, the Activity (RAW264.7 [3]) was “Active” and the Activity (RAW264.7 [4]) was “Active”. The Activity (RAW264.7 [5]) was “Active”, the pIC50 (RAW264.7 [1]) was 5.30 and the Activity (RAW264.7 [6]) was “Active”. The Activity (RAW264.7 [16]) was “Active”, the pIC50 (HeLa) was < 4.00 and the Activity (RAW264.7 [7]) was “Active”. The Activity [8] was “Non-toxic”, the pIC50 (HT-29) was < 4.00 and the pIC50 (HepG2) was < 4.00. For the same compound, the Activity (RAW264.7 [9]) was “inactive”, the Activity [10] was “Non-toxic” and the Activity (RAW264.7 [11]) was “inactive”. The Activity (RAW264.7 [12]) was “inactive”, the Activity (RAW264.7 [13]) was “inactive” and the Activity (RAW264.7 [14]) was “Active”. For the same compound, the Activity (RAW264.7 [15]) was “Active”.
